Results from article PMC6246805 (SLAS discovery : advancing life sciences R & D, 2018).
Where a name gives a salt, the structure may show the parent alone.

Columns and labels:
[1] = molecular target: T1, aerobactin synthetase IucA (Klebsiella pneumoniae, UniProt A0A1A9TA96); assay type: biochemical, hypervirulent K. pneumoniae hvKP1; details: for inhibition of IucA in pilot screen and follow-up: pilot screen of 4,400 bioactives, enzyme-initiated protocol; for effect of increasing IucA concentration on apparent potency: 20, 200, or 2,000 nM IucA; for effect of increasing IucA concentration on apparent potency / effect of 1 h pre-incubation with IucA on apparent potency: MG assay; for effect of 1 h pre-incubation with IucA on apparent potency: compared to reactions without pre-incubation
IucA [2] = details: read-out: KM for IucA; cited from earlier work
[3] = ref PubChem database; cited from earlier work
[4] = molecular target: T1, aerobactin synthetase IucA; assay: Orthogonal luminescence; assay type: biochemical, hypervirulent K. pneumoniae hvKP1; details: 30 min pre-incubation, substrate-initiated
IucA [5] = assay: Fluorescence-based thermal shift assay; assay type: binding, hypervirulent K. pneumoniae hvKP1; details: substrates ATP (1.5 mM) and citrate (1.5 mM)
Summary of the method: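 Purified IucA (10 μg per sample) with 5× SYPRO Orange, in the more concentrated buffer used for substrate runs: 50 mM HEPES, 150 mM NaCl, 0.2 mM TCEP, pH 7.5. ATP and citrate were each at 1.5 mM. Samples were heated from 25 to 99 °C over 45 min in a real-time PCR instrument, reading fluorescence (ex 545/em 568 nm) every 0.5 °C. TM was taken as the maximum of the first derivative of the melt curve.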

bacterial IspE kinase = details: cited from earlier work
human RAD51 recombinase = details: cited from earlier work
RecA = details: cited from earlier work

O=C(O)c1cc[c]([Hg][Cl])cc1 [4-chloromercuribenzoic acid, reference compound]
inhibition of IucA in pilot screen and follow-up [1]: identified in the initial screen

O=C([O-])c1ccccc1-c1c2cc(Br)c(=O)cc-2oc2[c]([Hg+])c([O-])c(Br)cc12.[Na+].[Na+].[OH-] [Merbromin, reference compound]
inhibition of IucA in pilot screen and follow-up [1]: identified in the initial screen

O=C(O)CC(O)(CC(=O)O)C(=O)O [citrate, sodium citrate tribasic dihydrate]
Km (IucA [2]): 180 ± 30 µM

C[CH2][Hg][S]c1ccccc1C(=O)[O-].[Na+] [thiomersal, reference compound]
inhibition of IucA in pilot screen and follow-up [1]: identified in the initial screen

CC1=NN(c2nc(-c3ccc(Cl)cc3)cs2)C(=O)/C1=C\c1ccc2c(c1)OCO2 [CB02]
effect of increasing IucA concentration on apparent potency [1]: apparent potency was reduced
effect of 1 h pre-incubation with IucA on apparent potency [1]: increased apparent potency
dose-dependent activity, primary substrate-initiated MG assay ([1]; purchased compounds, substrate-initiated protocol): highest potency
reported active in unique PubChem bioassays [3]: 2 out of 8
dose-dependent activity, secondary luminescence assay [4]: most potent dose-dependent activity

O=c1c2ccccc2[se]n1-c1ccccc1 [Ebselen, reference compound]
inhibition of IucA in pilot screen and follow-up [1]: identified as an inhibitor

Nc1ncnc2c1ncn2[C@@H]1O[C@H](COP(=O)(O)OP(=O)([O-])OP(=O)([O-])O)[C@@H](O)[C@H]1O.[Na+].[Na+] [ATP, adenosine triphosphate disodium salt hydrate]
Km (IucA [2]): 130 ± 30 µM
shift in the melting temperature (TM) of IucA (IucA [5]): +2–5 °C

COc1ccc(-n2c(-c3cccnc3)nc3ccccc3c2=O)cc1 [CB04]
inhibition of IspE kinase (bacterial IspE kinase): potent inhibitors

O=c1c2ccccc2nc(/C=C/c2cccnc2)n1Cc1ccccc1 [CB06]
effect of increasing IucA concentration on apparent potency [1]: apparent potency was reduced
effect of 1 h pre-incubation with IucA on apparent potency [1]: increased apparent potency
inhibition of human RAD51 recombinase (human RAD51 recombinase): inhibitor
inhibition of E. coli RecA (RecA): did not inhibit

O=c1c2ccccc2nc(-c2cccnc2)n1-c1ccc(Br)cc1 [CB05]
inhibition of IspE kinase (bacterial IspE kinase): potent inhibitors

CC(=O)[O][Hg][c]1ccccc1 [phenylmercuric acetate, reference compound]
inhibition of IucA in pilot screen and follow-up [1]: identified in the initial screen
